An excerpt weighted towards active compounds, which were near 2.9% of everything screened.
UBC13 inh: UBC13 polyubiquitin chain formation inhibitors, primary screen, biochemical, TR-FRET, uHTS; 330,000 tested, 0.47% active; inhibition, % at 20 µM; Ubiquitin-conjugating enzyme E2 N (Homo sapiens), P61088; AID 485273, 2010; in the data active means inhibition above about 45%, passing the limit was not always enough
MEKK2 WT-MEK5: modulators of MEK5 binding to wildtype MEKK2, primary screen, biochemical, multiplex bead flow cytometry, Alexa488-MEK5; Mitogen-activated protein kinase kinase kinase 2 (Homo sapiens), Q9Y2U5; Alexa488-MEK5 binding to MEKK2 WT; actives lie on both sides; binding response (% of control), % at 10 µM; 290,000 tested, 1.1% active; in the data active means binding response below about 67% or above about 130%
Apaf-1 inh: inhibitors of human Apaf-1 apoptosome, primary screen, biochemical, DEVD-Rh110 fluorescence, uHTS; Apoptotic protease-activating factor 1 (Homo sapiens), O14727; inhibition, % at 20 µM; reconstituted apoptosome caspase-3 activity; 330,000 tested, 0.71% active; AID 489030, 2010; active means inhibition of at least 40% at 20 µM
Target sequence (O14727 whole entry, looked up): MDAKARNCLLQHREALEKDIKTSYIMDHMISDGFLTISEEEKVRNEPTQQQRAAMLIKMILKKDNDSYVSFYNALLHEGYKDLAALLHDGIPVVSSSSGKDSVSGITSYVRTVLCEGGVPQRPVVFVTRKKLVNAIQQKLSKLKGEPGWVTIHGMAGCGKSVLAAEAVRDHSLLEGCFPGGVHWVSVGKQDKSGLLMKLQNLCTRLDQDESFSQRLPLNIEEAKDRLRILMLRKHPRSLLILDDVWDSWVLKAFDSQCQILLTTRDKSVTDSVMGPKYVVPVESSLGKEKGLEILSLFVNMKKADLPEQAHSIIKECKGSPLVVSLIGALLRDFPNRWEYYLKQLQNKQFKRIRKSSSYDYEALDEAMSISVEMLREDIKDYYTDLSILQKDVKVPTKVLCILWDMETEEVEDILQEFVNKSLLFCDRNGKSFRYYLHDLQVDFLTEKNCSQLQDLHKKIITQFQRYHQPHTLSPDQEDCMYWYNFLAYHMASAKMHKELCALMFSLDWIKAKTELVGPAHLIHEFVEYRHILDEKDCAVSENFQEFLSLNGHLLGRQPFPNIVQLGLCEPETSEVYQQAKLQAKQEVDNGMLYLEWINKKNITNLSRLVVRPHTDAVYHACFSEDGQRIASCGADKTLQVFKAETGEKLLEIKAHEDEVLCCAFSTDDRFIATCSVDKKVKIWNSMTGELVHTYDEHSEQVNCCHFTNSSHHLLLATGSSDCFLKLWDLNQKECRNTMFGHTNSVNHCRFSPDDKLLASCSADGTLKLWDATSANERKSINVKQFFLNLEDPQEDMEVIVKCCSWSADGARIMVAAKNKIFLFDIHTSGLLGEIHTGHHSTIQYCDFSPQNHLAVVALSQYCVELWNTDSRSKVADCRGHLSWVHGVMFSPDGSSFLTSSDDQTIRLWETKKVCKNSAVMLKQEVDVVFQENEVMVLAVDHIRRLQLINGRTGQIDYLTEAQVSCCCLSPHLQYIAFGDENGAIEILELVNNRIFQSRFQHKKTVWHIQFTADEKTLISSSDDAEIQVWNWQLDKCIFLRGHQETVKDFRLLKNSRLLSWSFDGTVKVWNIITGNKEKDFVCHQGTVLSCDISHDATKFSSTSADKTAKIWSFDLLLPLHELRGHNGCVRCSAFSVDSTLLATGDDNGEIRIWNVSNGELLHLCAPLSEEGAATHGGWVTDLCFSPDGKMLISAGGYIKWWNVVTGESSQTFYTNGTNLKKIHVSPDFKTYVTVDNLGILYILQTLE
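Material: biochemical Apaf-1 apoptosome reconstitution. Medium: Hepes buffer, pH 7.5. Also added: cytochrome c activation, bis-DEVD rhodamine 110 substrate. Timing: 30 min compound preincubation, 50 min activation, room temperature. Measured by: rhodamine 110 fluorescence at Ex 480/Em 540 nm.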
MEKK2 mut-MEK5: MEK5 binding signal on mutant MEKK2 PB1, primary screen, biochemical, multiplex bead flow cytometry, Alexa488-MEK5 | AID 1530, 2009 | 290,000 tested, 0.35% active | percent response, % at 10 µM | Alexa488-MEK5 binding to MEKK2 mutant; in the data active means percent response above about 24%, passing the limit was not always enough
MEKK3 PB1 HTS: modulators of MEKK3-MEK5 PB1 binding, primary screen, biochemical, wildtype MEKK3, multiplex bead flow cytometry, Alexa488-MEK5; Mitogen-activated protein kinase kinase kinase 3 (Homo sapiens), Q99759; bead-based flow cytometry, Alexa488-MEK5 binding to MEKK3; actives lie on both sides; 0 = blocked by unlabeled MEK5, 100 = vehicle; binding response (% of control), % at 10 µM; 290,000 tested, 1.4% active; AID 1529, 2009;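 active means binding response more than 3 SD above or below the average of its plate-row segment, actives on both sides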;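 further: Alexa488 bead fluorescence after subtracting the streptavidin-only scavenger bead signal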
MEKK2wt confirm: modulators of MEK5 binding to wildtype MEKK2, confirmation, biochemical, single concentration, multiplex bead flow cytometry; shares compounds with MEKK3 PB1 HTS; Alexa488-MEK5 binding to MEKK2 WT; actives lie on both sides; binding response (% of control), % at 10 µM; 5,900 tested, 2.4% active; in the data active means binding response below about 16% or above about 210%; inactive means in between
MEKK2mut confirm: mutant MEKK2 PB1-MEK5 binding signal retest – biochemical, single concentration, multiplex bead flow cytometry, confirmation; percent response, % at 10 µM; Alexa488-MEK5 binding to MEKK2 mutant; 5,900 tested, 2% active; shares compounds with MEKK3 PB1 HTS; in the data active means percent response mostly above about 71%, no sharp cut-off; inactive means mostly below about 38%;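 further: higher means compound restores mutant binding toward wildtype level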
MEKK3 confirm: MEKK3 wild-type PB1 binding to MEK5, inhibitors, confirmation, biochemical, bead multiplex flow cytometry, single concentration, wildtype. shares compounds with MEKK3 PB1 HTS. Alexa488-MEK5 binding to MEKK3; stronger effect = lower value. binding response (% of control), % at 10 µM. 5,900 tested, 1.8% active. AID 1894, 2009;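 active means binding response below 72% of control, or above a set upper limit, though filed actives all read lower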
A number is an active result; [ ] = remark or other dose.

How did Cc1ccc2cc(C=C(C#N)C#N)c(N3CCCCC3)nc2c1 do in these assays?
UBC13 inh: inactive; MEKK2 WT-MEK5: inactive; Apaf-1 inh: inactive; MEKK2 mut-MEK5: inactive; MEKK3 PB1 HTS: inactive

What do the screens show for `CSC(=NC#N)N1CCN(C(=NC#N)SC)CC1`?
UBC13 inh: inactive; MEKK2 WT-MEK5: 1.0[inhibitor]; Apaf-1 inh: inactive; MEKK2 mut-MEK5: inactive; MEKK3 PB1 HTS: 2.0[inhibitor]; MEKK2wt confirm: inactive; MEKK2mut confirm: inactive; MEKK3 confirm: inactive

Results for COc1ccc(S(=O)(=O)N(C)CC(=O)Nc2ccccc2SC)cc1Cl ?
UBC13 inh: inactive; MEKK2 WT-MEK5: inactive; Apaf-1 inh: inactive; MEKK2 mut-MEK5: inactive; MEKK3 PB1 HTS: 82.0[inhibitor]; MEKK2wt confirm: inactive; MEKK2mut confirm: inactive; MEKK3 confirm: inactive

How did COc1cc(-c2nnc(CSc3nnc(Nc4ccc(Oc5ccccc5)cc4)s3)o2)cc(OC)c1OC do in these assays?
UBC13 inh: inactive; MEKK2 WT-MEK5: inactive; Apaf-1 inh: inactive; MEKK2 mut-MEK5: inactive; MEKK3 PB1 HTS: inactive

Results for CCCC(C)CO (stereo not given) ?
UBC13 inh: inactive; Apaf-1 inh: inactive

What do the screens show for `CCCNC(=O)c1ccc2c(=O)c(O)c(-c3ccc(C)cc3)[nH]c2c1`?
UBC13 inh: inactive; MEKK2 WT-MEK5: inactive; Apaf-1 inh: inactive; MEKK2 mut-MEK5: inactive; MEKK3 PB1 HTS: inactive

How did Cc1cccc(NC(=O)C(C)Sc2nc3nc(C)cc(C)n3n2)c1 (stereo not given) do in these assays?
UBC13 inh: inactive; Apaf-1 inh: inactive

Results for O=C1c2cccnc2C(Nc2ccc(Br)cc2Br)N1Cc1cccs1 (stereo not given) ?
UBC13 inh: inactive; MEKK2 WT-MEK5: inactive; Apaf-1 inh: inactive; MEKK2 mut-MEK5: inactive; MEKK3 PB1 HTS: inactive

Results for Cc1cc(C)c(S(=O)(=O)N2CCCOC2CNC(=O)C(=O)NCc2ccncc2)c(C)c1 (stereo not given) ?
UBC13 inh: inactive; MEKK2 WT-MEK5: inactive; Apaf-1 inh: inactive; MEKK2 mut-MEK5: inactive; MEKK3 PB1 HTS: inactive

Results for OC(CNCCc1ccc(C(F)(F)F)cc1)COC(c1ccccc1)c1ccccc1 (stereo not given) ?
UBC13 inh: inactive; MEKK2 WT-MEK5: 191; Apaf-1 inh: inactive; MEKK2 mut-MEK5: 46; MEKK3 PB1 HTS: inactive; MEKK2wt confirm: inactive; MEKK2mut confirm: inactive; MEKK3 confirm: inactive

What do the screens show for `COc1ccc(C(=O)C[n+]2ccccc2C)cc1`?
UBC13 inh: inactive; MEKK2 WT-MEK5: inactive; Apaf-1 inh: inactive; MEKK2 mut-MEK5: inactive; MEKK3 PB1 HTS: 143; MEKK2wt confirm: inactive; MEKK2mut confirm: inactive; MEKK3 confirm: inactive

How did CC(C)c1ccc(OC(=O)c2cccc(S(=O)(=O)N3CCN(C)CC3)c2)cc1 do in these assays?
UBC13 inh: inactive; MEKK2 WT-MEK5: inactive; Apaf-1 inh: inactive; MEKK2 mut-MEK5: inactive; MEKK3 PB1 HTS: inactive

How did CC(=O)Nc1ccc(S(=O)(=O)NCC2CCC(C(=O)NCc3ccccc3)CC2)cc1 (stereo not given) do in these assays?
UBC13 inh: inactive; MEKK2 WT-MEK5: inactive; Apaf-1 inh: inactive; MEKK2 mut-MEK5: inactive; MEKK3 PB1 HTS: 138; MEKK2wt confirm: inactive; MEKK2mut confirm: inactive; MEKK3 confirm: inactive

How did O=C(NC1(C(F)(F)F)N=C(c2ccccc2)NC1=O)c1ccccc1 (stereo not given) do in these assays?
UBC13 inh: inactive; MEKK2 WT-MEK5: inactive; Apaf-1 inh: inactive; MEKK2 mut-MEK5: inactive; MEKK3 PB1 HTS: inactive

High-throughput results: PubChem, several laboratories
